# Screens from PubChem BioAssay.
# An excerpt weighted towards active compounds, which were near 1.8% of everything screened.
# Scp-1 inhibitor: Scp-1 (human) phosphatase inhibition. Recombinant Scp1, phosphopeptide, malachite green phosphate absorbance. inhibition, % at 20 µM. actives 0.88% (n = 340,000). AID 493091;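 active = inhibition above about 50% at 20 µM, limit read from the data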;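 note: plate controls were DMSO wells with enzyme for no effect and wells lacking enzyme for full effect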
#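 Test system: SCP-1 phosphatase catalytic domain, residues 76-261 | Compound dosing: One concentration, 20 µM, with 1.0% DMSO | Schedule: 45 min room-temperature reaction, 5 min colour, 30 min stabiliser | Detection: Absorbance at 630 nm | Read-out basis: % inhibition of SCP-1 phosphate liberation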
# HKDC1 inh: inhibitors of human hexokinase HKDC1; Q2TB90; recombinant HKDC1, G6PDH/diaphorase resazurin coupled fluorescence; inhibition, % at 20 µM; actives 0.16% (n = 340,000); AID 493160;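 active = inhibition above about 35% when tested at 20 µM, limit read from the data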;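 note: plate controls were DMSO wells with enzyme for no effect and DMSO wells lacking enzyme for full effect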
#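 Assay system: recombinant HKDC1 hexokinase; detection: coupled resazurin fluorescence, excitation 525 nm, emission 613 nm; benchmarks: DMSO-plus-enzyme-mix negative control, buffer-substituted positive control; compound dosing: single 20 µM dose; schedule: 90 min at room temperature in dark; also added: glucose plus 1 mM ATP as hexokinase substrates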
# DNMT1 block: DNMT1 (human) enzyme inhibition. P26358. DNMT1 molecular beacon, Hinp1I cleavage, fluorescence. inhibition (reported as % activation of signal), % at 10 µM. actives 0.83% (n = 360,000). AID 588458; in the data active = inhibition above about 50%
# SUMO1 PPI mod: alters human SUMO1 binding to SIM partners; inhibition, % at 20 µM; SUMO1 binding to a labelled peptide, TR-FRET, 1 h; actives 0.33% (n = 360,000); AID 602429; in the data active = inhibition above about 37%
# STEP block: STEP (human) phosphatase inhibition. recombinant STEP, OMFP fluorogenic substrate, fluorescence. actives 0.25% (n = 360,000). P54829. inhibition, % at 20 µM;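 active = inhibition at 20 µM, scaled per plate between control wells, above about 37%, limit read from the data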;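 note: 0% = DMSO with enzyme and substrate and 100% = substrate only without enzyme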
# Target sequence (P54829 whole entry, looked up): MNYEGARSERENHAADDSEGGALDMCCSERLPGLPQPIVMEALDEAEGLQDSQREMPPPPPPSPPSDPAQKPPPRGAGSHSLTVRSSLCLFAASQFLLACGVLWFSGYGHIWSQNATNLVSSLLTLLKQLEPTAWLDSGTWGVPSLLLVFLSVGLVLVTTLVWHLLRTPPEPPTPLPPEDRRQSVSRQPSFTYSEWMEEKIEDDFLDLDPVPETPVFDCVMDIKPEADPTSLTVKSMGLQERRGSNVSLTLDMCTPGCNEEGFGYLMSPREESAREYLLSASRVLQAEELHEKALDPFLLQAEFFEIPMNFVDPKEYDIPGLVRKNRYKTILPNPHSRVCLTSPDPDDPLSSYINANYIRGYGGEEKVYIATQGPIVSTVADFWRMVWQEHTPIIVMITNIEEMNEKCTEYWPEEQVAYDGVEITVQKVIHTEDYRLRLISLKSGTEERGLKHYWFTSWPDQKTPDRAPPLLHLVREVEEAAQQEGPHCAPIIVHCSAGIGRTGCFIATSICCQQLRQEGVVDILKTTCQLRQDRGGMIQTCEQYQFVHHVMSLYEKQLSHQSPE
#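 medium = Bis-Tris buffer pH 6.0, 2.5 mM DTT, 0.005% Tween 20 | test system = STEP (striatal-enriched tyrosine phosphatase) enzyme, cell-free | measure = normalized % inhibition | compound dosing = 20 µM, 1% DMSO | also added = 25 µM OMFP | schedule = reaction 20 min, ambient temperature | measured by = fluorescence read at 480 nm ex / 540 nm em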
# LMPTP block: LMPTP (human) inhibition; P24666; recombinant LMPTP-A, OMFP fluorogenic substrate, fluorescence intensity; inhibition, % at 20 µM; actives 0.22% (n = 360,000); AID 651560;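 active = compounds that cut the enzyme signal by at least half of the control window in the single-dose screen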;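 note: plate controls were DMSO wells with enzyme plus substrate for no effect and substrate without enzyme for full effect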
#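 Test system – LMPTP-A phosphatase enzyme · Quantity – 0.625 nM LMPTP-A final · Reagent – OMFP substrate, 400 µM final · Dosing – one test concentration per compound, 20 µM, with 3% DMSO overall · Timing – 50 min enzyme reaction at room temperature, protected from light · Detection – fluorescence intensity · Controls – substrate-only low control, DMSO enzyme-plus-substrate high control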
# DNMT1 inh conf: DNMT1 inhibition confirmation, single concentration; shares compounds with DNMT1 block; DNMT1 molecular beacon HinP1I cleavage, fluorescence; inhibition, % at 10 µM; actives 8% (n = 2,300);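 active = average inhibition of at least 30% in the single-concentration confirmation test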
# DNMT1 interf: shows spectral interference in the DNMT1 beacon assay; activation (fluorescence interference), % at 10 µM; actives 1% (n = 2,300); AID 602387; DNMT1 molecular beacon spectral interference counterscreen, fluorescence 485/520; shares compounds with DNMT1 block;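 active = activation of at least 30% at 10 µM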;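 note: DNMT1 catalytic domain with a HinP1I cleavage step and a FAM/dabcyl DNA beacon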
# STEP inh conf: STEP (human) phosphatase inhibition, single concentration confirmation; AID 623866; recombinant STEP, OMFP fluorogenic substrate, fluorescence; inhibition, % at 20 µM; actives 32% (n = 520); shares compounds with STEP block; call rule not given here;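 note: 0% = enzyme with substrate plus DMSO and 100% = substrate without enzyme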
# * hit, by the source's call; x = no result given.
SMILES,Scp-1 inhibitor,HKDC1 inh,DNMT1 block,SUMO1 PPI mod,STEP block,LMPTP block,DNMT1 inh conf,DNMT1 interf,others
CCCCOCCCn1c(N)c(C(=O)OCCOC)c2nc3ccccc3nc21,4,2,52*,40*,1,3,1,0,
CC[C@H]1CN2CCC1C[C@H]2[C@H](O)c1ccnc2ccc(OC)cc12 (some centres undefined),-9,-8,45,55*,48*,65*,x,x,STEP inh conf=9
CC1OC(C[N+](C)(C)C)CC1O (centres undefined),-1,-1,0,5,-2,-1,x,x,
CN(C)c1ccc(/C=C2\C(=O)NC(=O)N(CCc3ccc(F)cc3)C2=O)cc1,17,9,-5,-3,2,1,x,x,
CN1CC[C@]23c4c5ccc(O)c4OC2[C@H](O)C=CC3[C@H]1C5 (some centres undefined),2,3,3,-2,0,-1,x,x,
COc1ccc(C=C2C(=O)NC(=S)NC2=O)cc1OC,10,-7,0,-3,0,-2,x,x,
CN1CCN(C(=O)COc2ccc(S(=O)(=O)N(C)Cc3ccccc3)cc2)CC1,-5,0,55*,-3,0,-1,4,9,
CN(C)c1ccc(/C=C2/C(=O)NC(=O)N(Cc3ccco3)C2=O)cc1,33,9,94*,8,5,2,11,6,
CCOP(=O)(OCC)C(c1ccccc1)N(C)C=O (centres undefined),1,16,-1,-1,-3,0,x,x,
COC(=O)C1=C(c2ccc3ccccc3c2)C[C@@H]2CC[C@H]1N2C(=O)NC1Cc2ccccc2C1,-8,4,-3,5,0,4,x,x,
Cc1ccc(Cn2cc(C=O)c(-c3ccc(C)cc3)n2)cc1,-10,11,2,3,74*,3,x,x,STEP inh conf=27*
CCN(CC)c1ccc(/C=C2/C(=O)NC(=O)N(Cc3ccco3)C2=O)cc1,5,2,68*,-4,1,1,1,-1,
CN1CCC(OC(=O)Cc2ccccc2)CC1,-7,-13,0,-3,-2,-1,x,x,
CC1C2Cc3ccc(O)cc3[C@]1(C)CCN2CCc1ccccc1 (some centres undefined),4,-1,6,-4,-1,0,x,x,
FC(F)(F)c1cccc(-n2nnnc2C2(N3CCOCC3)CCCCC2)c1,3,8,0,2,1,0,x,x,
CC(C)NC(C)C(=O)C12CC3CC(CC(C3)C1)C2 (centres undefined),-1,-1,-1,-2,0,0,x,x,
COc1ccc(C(=O)O)cc1OC,-4,4,-5,6,-21,-1,x,x,
CN1CCC2(CC1)N=C(c1ccc(F)cc1)C(=S)N2,-1,-8,1,-3,78*,1,x,x,STEP inh conf=28*
COc1nc2ccccc2c(=O)n1-c1ccc(C)cc1,-2,0,88*,3,-2,1,1,3,
